# Source: PubChem (Broad Institute)
# Compounds with a hit are over-represented: about 3% of the library has one in this group of screens.
# S100A4 inh HTS: blocks human S100A4 binding to myosin IIA peptide; P26447; S100A4/TAMRA-MyoIIA peptide fluorescence polarization; inhibition, % at 10.7 µM; 0.14% of 360,000 active;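 active = mean inhibition of at least 70% across replicates, with every replicate also reaching that level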
# Target sequence (P26447 whole entry, looked up): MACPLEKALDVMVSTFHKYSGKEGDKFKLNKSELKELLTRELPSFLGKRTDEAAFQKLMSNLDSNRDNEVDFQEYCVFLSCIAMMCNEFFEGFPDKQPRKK
#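 Test system – S100A4 monomer (human) · Compound – single-point compound testing · Schedule – 5 min incubation before reading · Probe or stimulus – TAMRA-labelled myosin IIA heavy-chain peptide probe, 5 nM · Benchmarks – neutral control DMSO, positive control TFP · Medium – Calcium-containing HEPES buffer, pH 7.2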
# Cneo AK release: causes C. neoformans cell lysis | AID 651654 | lysis activity, % at 15 µM | 0.2% of 360,000 active | adenylate kinase release luminescence, 4 h; normalised: neutral wells 0, clomiphene wells 100;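 active = mean lysis activity across replicates of at least 80%, whatever share of replicates individually reach that level; inactive = mean lysis activity below 80%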
#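 read-out = cell lysis signal | test system = log-phase Cryptococcus neoformans yeast cells | input = cells at 5 × 10^6 per mL | medium = fresh YPD growth medium | signal = luminescent adenylate kinase detection reagent | timing = 4 h at 37 °C static, read 1 h later | dosing = single dose | controls = Clomiphene as positive lysis control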
# PGC1a acetyl inh: PGC1a acetylation modulation, inhibitor mode; U2OS PGC1a acetylation, AlphaScreen anti-acetyl-lysine; with virally co-expressed GCN5 acetyltransferase; 0.17% of 350,000 active; AID 651687; inhibition, % at 15.6 µM;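 active = every replicate shows inhibition of at least 40%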;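 also: 0% = neutral control wells and 100% = positive control wells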
# C2C12 statin: suppressors of simvastatin-induced myotoxicity in C2C12 myotubes. ATP luminescence, 48 h; scaled: DMSO 0, geranylgeraniol control 100. rescue of ATP level, % at 7.49 µM. 0.78% of 330,000 active;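 active = mean ATP rescue above about 67%, or every replicate alone reaching that limit, limit read from the data, passing the limit was not always enough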;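 also: myotubes were challenged with 10 µM simvastatin during compound exposure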
# SIRT5 inh: sirtuin-5 (human) deacylase inhibition. Q9NXA8. Purified SirT5, succinyl-peptide AMC, trypsin-coupled fluorescence. inhibition, % at 15 µM. 1.1% of 330,000 active; in the data active = inhibition above about 15%
# Target sequence (Q9NXA8 whole entry, looked up): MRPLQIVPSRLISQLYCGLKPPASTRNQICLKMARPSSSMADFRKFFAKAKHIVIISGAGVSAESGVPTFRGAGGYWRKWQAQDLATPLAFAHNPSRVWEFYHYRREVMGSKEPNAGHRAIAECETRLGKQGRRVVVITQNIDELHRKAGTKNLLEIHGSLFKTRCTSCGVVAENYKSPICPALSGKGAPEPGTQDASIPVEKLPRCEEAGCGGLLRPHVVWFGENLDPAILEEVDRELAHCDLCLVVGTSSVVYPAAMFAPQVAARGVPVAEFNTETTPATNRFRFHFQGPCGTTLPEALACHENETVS
# Ecoli rRNA inh: selective bacterial rRNA inhibition in E. coli; E. coli WT GFP vs humanized-ribosome RFP mutants, fluorescence, 24 h; stronger effect = lower value; DMSO median 0, no signal -100; GFP signal change (wild-type ribosome), % (concentration not given with the values); 1.6% of 350,000 active; AID 720706;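 active = significant combined selectivity score with lowered wild-type GFP, culture density cut under 30%, mutant RFP and density less affected; inactive = any of these conditions unmet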
# Active calls of the source: *; ? = inconclusive; . = no result shown.
SMILES,S100A4 inh HTS,Cneo AK release,PGC1a acetyl inh,C2C12 statin,SIRT5 inh,Ecoli rRNA inh
Cc1noc(C)c1NC(=O)N(C)C[C@@H]1Oc2ncc(C3=CCCCC3)cc2C(=O)N([C@@H](C)CO)C[C@@H]1C,.,.,4,-12,.,5
Cc1cccc(Cn2nc(C)c(NC(=O)c3ccc(F)cc3)c2C)c1,6,.,-6,.,3,-9
Cc1[nH]nc2ncc(C(=O)c3ccccc3O)cc12,.,-1,45*,-9,.,.
O=C(C[n+]1cc(-c2ccc(F)cc2)n2c1CCC2)Nc1nc(-c2ccccc2)cs1,.,-2,.,.,.,.
O=C(Nc1cc(F)ccc1F)N1C[C@H]2[C@@H](c3ccccc31)[C@@H](CO)N2Cc1cccnc1,-4,-2,-18,4,0,-7
Cc1oc(-c2ccc(Cl)cc2)[n+]([O-])c1C,.,7,2,76*,.,.
COc1cccc(NC(=O)N(C)C[C@H]2Oc3ncc(C#Cc4ccc(F)cc4)cc3C(=O)N([C@@H](C)CO)C[C@@H]2C)c1,9,3,12,?,5,-4
COc1ccc(C(CNC(=O)c2cccc(S(=O)(=O)N3CCCCC3)c2)N2CCCC2)cc1 (stereo not drawn),4,-2,.,-24,24*,5
Cc1cc2oc(=O)cc(-c3ccccc3)c2c(C)c1-c1ccc(CO)cc1,0,0,-3,-21,1,-31
COc1ccc(S(=O)(=O)Nc2ccc3c(c2)C(=O)N([C@@H](C)CO)C[C@H](C)[C@H](CN(C)C(=O)NC(C)C)O3)cc1,26,5,0,.,1,5
Cc1ccccc1NC1=C/C(=N\S(=O)(=O)c2cccs2)c2ccccc2C1=O,.,0,88*,-237,.,.
C[C@H]1CN([C@@H](C)CO)C(=O)c2cc(NC(=O)Cc3cn(C)c4ccccc34)ccc2O[C@H]1CN(C)S(=O)(=O)c1cccs1,5,-1,4,?,1,-3
O=C(NCc1ccc(Cl)nc1)c1ccc2sc([C@@H]3O[C@H](CO)[C@H](O)[C@H](O)[C@H]3O)nc2c1,3,0,-2,2,17*,.
Cc1ccc(C)c(N2CCN(C(=O)c3cc4ccccc4oc3=O)CC2)c1,3,1,-2,3,6,.
Cc1ccc(S(=O)(=O)N(C)C[C@H]2OCCCC[C@H](C)Oc3ccc(NS(=O)(=O)c4ccccc4)cc3C(=O)N([C@H](C)CO)C[C@H]2C)cc1,-11,0,0,38,27*,-5
CCOC(=O)c1sc(=S)n(C)c1NC(=O)c1cccc(Br)c1,-3,1,3,.,-2,-49*
C[C@@H]1CN([C@@H](C)CO)C(=O)c2cc(NC(=O)Nc3ccccc3)ccc2O[C@@H](C)CCCCO[C@H]1CN(C)Cc1ccc2c(c1)OCO2,-4,0,-6,.,-1,-1
CCCN1C(=O)C(O)(C/C(C)=N/O)c2ccccc21 (stereo not drawn),.,3,7,125*,.,.
C[C@H]1CN([C@@H](C)CO)C(=O)Cc2cc(NS(=O)(=O)c3ccc(F)cc3)ccc2O[C@@H]1CN(C)C(=O)Nc1cccc2ccccc12,1,-3,5,17,6,-3
CN(C)CCCNC(=O)C[C@@H]1C=C[C@H](NS(=O)(=O)c2ccccc2)[C@@H](CO)O1,-1,38,-7,2,15*,-2
